SMILES strings stand for the structures. Values after ≈ are worked out from the molar mass of the structure shown.

A short description of data set [1]: Lipophilicity, log K of the compound. The format is physicochemical. The method in brief: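 Mobile phase used methanol as organic modifier. The capacity factor k was measured and log k calculated from it. Chiral compounds were measured several times.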
Data set [2] concerns Candida albicans. The data set can be described thus: Antifungal activity against Candida albicans ATCC 44859 after 24 hrs by broth microdilution method. The format is functional. To be noted: ATCC 44859, 24 h. The gist of the method:
(§1)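 In vitro antifungal screening against eight strains. Compounds tested at concentrations in the range 62.5–1.95 µmol/L.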
For orientation: In broth dilution the organism is exposed to a series of concentrations in liquid medium.

Data set [3] concerns Candida tropicalis. The data set can be described thus: Antifungal activity against Candida tropicalis ATCC 156 after 24 hrs by broth microdilution method. It counts as functional. To be noted: ATCC 156, 24 h. The gist of the method:
as §1

In data set [4] the test system is Pichia kudriavzevii. The experiment in a line: Antifungal activity against Candida krusei E28 after 24 hrs by broth microdilution method. It counts as functional. The method in brief: as §1
The test system of data set [5] is Nakaseomyces glabratus. The experiment in a line: Antifungal activity against Candida glabrata 20/I after 24 hrs by broth microdilution method. It counts as functional. The method in brief:
as §1

Data set [6] concerns Trichosporon beigelii. The experiment in a line: Antifungal activity against Trichosporon beigelii 1188 after 24 hrs by broth microdilution method. The format is functional. The method in brief: as §1
Data set [7] relates to Aspergillus fumigatus. The experiment in a line: Antifungal activity against Aspergillus fumigatus 231 after 24 hrs by broth microdilution method. It counts as functional. The gist of the method:
as §1

For data set [8], the system named is Lichtheimia corymbifera. The data set can be described thus: Antifungal activity against Absidia corymbifera 272 after 24 hrs by broth microdilution method. It counts as functional. The method in brief:
as §1

Data set [9] deals with Trichophyton mentagrophytes. The experiment in a line: Antifungal activity against Trichophyton mentagrophytes 445 after 24 hrs by broth microdilution method. It counts as functional. The gist of the method:
as §1

Data set [10] deals with Candida albicans. The data set can be described thus: Antifungal activity against Candida albicans ATCC 44859 after 48 hrs by broth microdilution method. The format is functional. To be noted: ATCC 44859, 48 h. The gist of the method: as §1
In data set [11] the test system is Candida tropicalis. The data set can be described thus: Antifungal activity against Candida tropicalis ATCC 156 after 48 hrs by broth microdilution method. The conditions noted are these: ATCC 156, 48 h. It counts as functional. The gist of the method: as §1
For data set [12], the system named is Pichia kudriavzevii. The experiment in a line: Antifungal activity against Candida krusei E28 after 48 hrs by broth microdilution method. The format is functional. The gist of the method: as §1
The test system of data set [13] is Nakaseomyces glabratus. The experiment in a line: Antifungal activity against Candida glabrata 20/I after 48 hrs by broth microdilution method. The format is functional. The method in brief: as §1
The test system of data set [14] is Trichosporon beigelii. The data set can be described thus: Antifungal activity against Trichosporon beigelii 1188 after 48 hrs by broth microdilution method. It counts as functional. The gist of the method: as §1
Data set [15] deals with Aspergillus fumigatus. The experiment in a line: Antifungal activity against Aspergillus fumigatus 231 after 48 hrs by broth microdilution method. The format is functional. The gist of the method: as §1
For data set [16], the system named is Lichtheimia corymbifera. The experiment in a line: Antifungal activity against Absidia corymbifera 272 after 48 hrs by broth microdilution method. It counts as functional. The method in brief:
as §1

The test system of data set [17] is Trichophyton mentagrophytes. The data set can be described thus: Antifungal activity against Trichophyton mentagrophytes 445 after 48 hrs by broth microdilution method. The format is functional. The gist of the method:
as §1

In data set [18] the test system is Mycobacterium tuberculosis. The experiment in a line: Antitubercular activity against Mycobacterium tuberculosis H37Rv by microplate alamar blue assay. It counts as functional. On the technique in general: Alamar Blue is a resazurin reagent that responds to reducing activity.
Data set [19] concerns Mycobacterium tuberculosis. The data set can be described thus: Antitubercular activity against Mycobacterium tuberculosis H37Rv at 6.25 ug/ml by microplate alamar blue assay. It counts as functional. The gist of the method: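 Primary single-concentration screen at the TAACF against M. tuberculosis H37Rv (ATCC 27294) in BACTEC 12B medium, read by Microplate Alamar Blue Assay. Each compound was tested at 6.25 per mL, or at the molar equivalent of the highest-molecular-weight compound in its congener series.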

Usually IC80 stands for the concentration at which the effect reaches the 80% level. Usually MIC stands for the least concentration at which growth counts as inhibited. A word on the inhibition: it is how much of the control response was suppressed. For `O=C(CNC(=O)OCc1ccccc1)Oc1ccc(Cl)cc1C(=O)Nc1ccc(Cl)c(Cl)c1`, the “log K” value in data set [1] is 0.8639. Further, the IC80 in the data set with Candida albicans [2], in the data set with Candida tropicalis [3], in the data set with Pichia kudriavzevii [4], in the data set on Nakaseomyces glabratus [5], with Trichosporon beigelii [6] and in the data set with Aspergillus fumigatus [7] was more than 62.5 µg/mL each time. For the same compound, the IC80 is 62.5 µg/mL (≈ 123 µM) with Lichtheimia corymbifera [8]; 31.2 µg/mL (≈ 61.5 µM) in data set [9]; more than 62.5 µg/mL with Candida albicans [10]; more than 62.5 µg/mL in the data set with Candida tropicalis [11]; more than 62.5 µg/mL in the data set with Pichia kudriavzevii [12]; more than 62.5 µg/mL in the data set with Nakaseomyces glabratus [13]. Besides, the IC80 in the data set on Trichosporon beigelii [14] was more than 62.5 µg/mL; in the data set on Aspergillus fumigatus [15] it was more than 62.5 µg/mL; with Lichtheimia corymbifera [16] it was more than 62.5 µg/mL; in data set [17], 31.2 µg/mL (≈ 61.5 µM). Further, the MIC in data set [18] is more than 6.25 µg/mL. In data set [19], this compound gave an inhibition at 6.25 µg/mL of 0%.

Source of the values: ChEMBL document CHEMBL1154547, “Salicylanilide esters of N-protected amino acids as novel antimicrobial agents” (Bioorg Med Chem Lett, 2009).
